Non-standard residues stand in square brackets, D forms with d. Residues, ends and D or L forms follow the SMILES beside them. *: point of attachment. NH(2-Me-nonan-4R-yl) = CCCCC[C@H](CC(C)C)N*; NHCH(iBu)2 = CC(C)CC(CC(C)C)N*; X1 = CC(C)CCOC[C@H](CC(C)C)N*; X11 = CCCCC[C@@H](CC(C)C)N*; Leu(ol) = CC(C)C[C@H](N)CO; X4 = CCCCCC[C@H](CC(C)C)N*; X12 = CCCC[C@H](CC(C)C)N*; X8 = CCCC[C@@H](CC(C)C)N*; X9 = CCC[C@@H](CC(C)C)N*; X3 = COC[C@H](CC(C)C)N*; X6 = CCC[C@H](CC(C)C)N*; Piv = CC(C)(C)C(=O)*; X2 = CCCCC(CCCC)N*; X7 = CCCC(CCC)N*
Experiments:
[1] = Compound was evaluated for mitogenic inhibition against Swiss 3T3 murine fibroblast cells.
[2] = target: Gastrin-releasing peptide receptor (Mus musculus, UniProt P21729); test: Compound was evaluated for mitogenic inhibition against Swiss 3T3 murine fibroblast cells.
Chain of Gastrin-releasing peptide receptor (P21729 whole entry): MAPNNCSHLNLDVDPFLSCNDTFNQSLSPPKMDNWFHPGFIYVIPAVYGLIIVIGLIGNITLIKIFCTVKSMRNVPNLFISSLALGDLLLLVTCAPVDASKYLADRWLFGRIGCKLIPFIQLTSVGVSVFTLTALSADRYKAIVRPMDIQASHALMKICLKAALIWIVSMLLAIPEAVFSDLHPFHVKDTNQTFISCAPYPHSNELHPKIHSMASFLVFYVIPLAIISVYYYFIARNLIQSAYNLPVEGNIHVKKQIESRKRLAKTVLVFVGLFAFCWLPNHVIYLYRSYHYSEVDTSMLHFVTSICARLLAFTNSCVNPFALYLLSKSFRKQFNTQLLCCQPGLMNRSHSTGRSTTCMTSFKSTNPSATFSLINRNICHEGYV
Method in brief: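 Swiss 3T3 monolayers grown to confluence, then serum-starved in serum-free DMEM for 48 h. Antagonist added together with 3 nM N-acetyl-GRP-20-27 amide and 23 nM [3H]thymidine. After a further 48 h, cells detached with trypsin/5 mM EDTA and filter-harvested; [3H]thymidine uptake measured. IC50 is the mean of at least two independent experiments.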

[3] = Compound was evaluated for mitogenic inhibition against Swiss 3T3 murine fibroblast cells.; remark: listed apart in the source

IC50 [1] [nM] | Compound | further results
20 | CCOC(=O)[C@H](CC(C)C)NC(=O)[C@H](Cc1c[nH]cn1)NC(=O)CNC(=O)[C@@H](NC(=O)[C@H](C)NC(=O)[C@H](Cc1c[nH]c2ccccc12)NC(=O)[C@H](Cc1c[nH]cn1)NC(C)=O)C(C)C [2-[2-[2-(2-{2-[2-[2-Acetylamino-3-(3H-imidazol-4-yl)-propionylamino]-3-(1H-indol-3-yl)-propionylamino]-propionylamino}-3-methyl-butyrylamino)-acetylamino]-3-(3H-imidazol-4-yl)-propionylamino]-4-methyl-pentanoic acid ethyl ester] (Ac-HWAVGHL-OEt) | 
0.6 | CCCCC[C@H](CC(C)C)NC(=O)[C@H](Cc1cnc[nH]1)NC(=O)CNC(=O)[C@@H](NC(=O)[C@H](C)NC(=O)[C@H](Cc1c[nH]c2ccccc12)NC(=O)[C@H](Cc1cnc[nH]1)NC(=O)C(C)(C)C)C(C)C [2-{2-[2-[2-(2,2-Dimethyl-propionylamino)-3-(3H-imidazol-4-yl)-propionylamino]-3-(1H-indol-3-yl)-propionylamino]-propionylamino}-N-{[2-(3H-imidazol-4-yl)-1-(1-isobutyl-hexylcarbamoyl)-ethylcarbamoyl]-methyl}-3-methyl-butyramide] (Piv-HWAVGH-{NH(2-Me-nonan-4R-yl)}) | 
 | CC(=O)N[C@@H](Cc1c[nH]cn1)C(=O)N[C@@H](Cc1c[nH]c2ccccc12)C(=O)N[C@@H](C)C(=O)N[C@H](C(=O)NCC(=O)N[C@@H](Cc1c[nH]cn1)C(=O)N[C@H](COCCC(C)C)CC(C)C)C(C)C [2-{2-[2-[2-Acetylamino-3-(3H-imidazol-4-yl)-propionylamino]-3-(1H-indol-3-yl)-propionylamino]-propionylamino}-N-({2-(3H-imidazol-4-yl)-1-[3-methyl-1-(3-methyl-butoxymethyl)-butylcarbamoyl]-ethylcarbamoyl}-methyl)-3-methyl-butyramide] (Ac-HWAVGH-X1) | IC50 [2]: 32 nM
> 300 | CCOC[C@H](CC(C)C)NC(=O)[C@H](Cc1c[nH]cn1)NC(=O)[C@H](C)NC(=O)[C@@H](NC(=O)[C@H](C)NC(=O)[C@H](Cc1c[nH]c2ccccc12)NC(=O)[C@H](Cc1c[nH]cn1)NC(C)=O)C(C)C [2-{2-[2-[2-Acetylamino-3-(3H-imidazol-4-yl)-propionylamino]-3-(1H-indol-3-yl)-propionylamino]-propionylamino}-N-{1-[1-(1-ethoxymethyl-3-methyl-butylcarbamoyl)-2-(3H-imidazol-4-yl)-ethylcarbamoyl]-ethyl}-3-methyl-butyramide] | 
 | CCCCC(CCCC)NC(=O)[C@H](Cc1cnc[nH]1)NC(=O)CNC(=O)[C@@H](NC(=O)[C@H](C)NC(=O)[C@H](Cc1c[nH]c2ccccc12)NC(=O)[C@H](Cc1cnc[nH]1)NC(C)=O)C(C)C [2-{2-[2-[2-Acetylamino-3-(3H-imidazol-4-yl)-propionylamino]-3-(1H-indol-3-yl)-propionylamino]-propionylamino}-N-{[1-(1-butyl-pentylcarbamoyl)-2-(3H-imidazol-4-yl)-ethylcarbamoyl]-methyl}-3-methyl-butyramide] (Ac-HWAVGH-X2) | IC50 [3]: 11 nM
300 | CC(=O)N[C@@H](Cc1c[nH]cn1)C(=O)N[C@@H](Cc1c[nH]c2ccccc12)C(=O)N[C@@H](C)C(=O)N[C@H](C(=O)NCC(=O)N[C@@H](Cc1c[nH]cn1)C(=O)N[C@H](CO)CC(C)C)C(C)C [2-{2-[2-[2-Acetylamino-3-(3H-imidazol-4-yl)-propionylamino]-3-(1H-indol-3-yl)-propionylamino]-propionylamino}-N-{[1-(1-hydroxymethyl-3-methyl-butylcarbamoyl)-2-(3H-imidazol-4-yl)-ethylcarbamoyl]-methyl}-3-methyl-butyramide] (Ac-HWAVGH[Leu(ol)]) | 
 | CC(=O)N[C@@H](Cc1cnc[nH]1)C(=O)N[C@@H](Cc1c[nH]c2ccccc12)C(=O)N[C@@H](C)C(=O)N[C@H](C(=O)NCC(=O)N[C@@H](Cc1cnc[nH]1)C(=O)NC(CC(C)C)CC(C)C)C(C)C [2-{2-[2-[2-Acetylamino-3-(3H-imidazol-4-yl)-propionylamino]-3-(1H-indol-3-yl)-propionylamino]-propionylamino}-N-{[2-(3H-imidazol-4-yl)-1-(1-isobutyl-3-methyl-butylcarbamoyl)-ethylcarbamoyl]-methyl}-3-methyl-butyramide] (Ac-HWAVGH-{NHCH(iBu)2}) | IC50 [3]: 8 nM
7 | CCCCCC[C@H](CC(C)C)NC(=O)[C@H](Cc1cnc[nH]1)NC(=O)CNC(=O)[C@@H](NC(=O)[C@H](C)NC(=O)[C@H](Cc1c[nH]c2ccccc12)NC(=O)[C@H](Cc1cnc[nH]1)NC(C)=O)C(C)C [2-{2-[2-[2-Acetylamino-3-(3H-imidazol-4-yl)-propionylamino]-3-(1H-indol-3-yl)-propionylamino]-propionylamino}-N-{[2-(3H-imidazol-4-yl)-1-(1-isobutyl-heptylcarbamoyl)-ethylcarbamoyl]-methyl}-3-methyl-butyramide] (Ac-HWAVGH-X4) | 
22 | CCCCC[C@@H](CC(C)C)NC(=O)[C@H](Cc1cnc[nH]1)NC(=O)CNC(=O)[C@@H](NC(=O)[C@H](C)NC(=O)[C@H](Cc1c[nH]c2ccccc12)NC(=O)[C@H](Cc1cnc[nH]1)NC(C)=O)C(C)C [2-{2-[2-[2-Acetylamino-3-(3H-imidazol-4-yl)-propionylamino]-3-(1H-indol-3-yl)-propionylamino]-propionylamino}-N-{[2-(3H-imidazol-4-yl)-1-(1-isobutyl-hexylcarbamoyl)-ethylcarbamoyl]-methyl}-3-methyl-butyramide] (Ac-HWAVGH-X11) | 
4 | CCCCC[C@H](CC(C)C)NC(=O)[C@H](Cc1cnc[nH]1)NC(=O)CNC(=O)[C@@H](NC(=O)[C@H](C)NC(=O)[C@H](Cc1c[nH]c2ccccc12)NC(=O)[C@H](Cc1cnc[nH]1)NC(C)=O)C(C)C [2-{2-[2-[2-Acetylamino-3-(3H-imidazol-4-yl)-propionylamino]-3-(1H-indol-3-yl)-propionylamino]-propionylamino}-N-{[2-(3H-imidazol-4-yl)-1-(1-isobutyl-hexylcarbamoyl)-ethylcarbamoyl]-methyl}-3-methyl-butyramide] (Ac-HWAVGH-{NH(2-Me-nonan-4R-yl)}) | 
6 | CCCC[C@@H](CC(C)C)NC(=O)[C@H](Cc1c[nH]cn1)NC(=O)CNC(=O)[C@@H](NC(=O)[C@H](C)NC(=O)[C@H](Cc1c[nH]c2ccccc12)NC(=O)[C@H](Cc1c[nH]cn1)NC(C)=O)C(C)C [2-{2-[2-[2-Acetylamino-3-(3H-imidazol-4-yl)-propionylamino]-3-(1H-indol-3-yl)-propionylamino]-propionylamino}-N-{[2-(3H-imidazol-4-yl)-1-(1-isobutyl-pentylcarbamoyl)-ethylcarbamoyl]-methyl}-3-methyl-butyramide] (Ac-HWAVGH-X8) | 
 | CCCC[C@H](CC(C)C)NC(=O)[C@H](Cc1cnc[nH]1)NC(=O)CNC(=O)[C@@H](NC(=O)[C@H](C)NC(=O)[C@H](Cc1c[nH]c2ccccc12)NC(=O)[C@H](Cc1cnc[nH]1)NC(C)=O)C(C)C [2-{2-[2-[2-Acetylamino-3-(3H-imidazol-4-yl)-propionylamino]-3-(1H-indol-3-yl)-propionylamino]-propionylamino}-N-{[2-(3H-imidazol-4-yl)-1-(1-isobutyl-pentylcarbamoyl)-ethylcarbamoyl]-methyl}-3-methyl-butyramide] (Ac-HWAVGH-X12) | IC50 [3]: 3 nM
91 | COC[C@H](CC(C)C)NC(=O)[C@H](Cc1c[nH]cn1)NC(=O)CNC(=O)[C@@H](NC(=O)[C@H](C)NC(=O)[C@H](Cc1c[nH]c2ccccc12)NC(=O)[C@H](Cc1c[nH]cn1)NC(C)=O)C(C)C [2-{2-[2-[2-Acetylamino-3-(3H-imidazol-4-yl)-propionylamino]-3-(1H-indol-3-yl)-propionylamino]-propionylamino}-N-{[2-(3H-imidazol-4-yl)-1-(1-methoxymethyl-3-methyl-butylcarbamoyl)-ethylcarbamoyl]-methyl}-3-methyl-butyramide] (Ac-HWAVGH-X3) | 
80 | CCCC(CCC)NC(=O)[C@H](Cc1cnc[nH]1)NC(=O)CNC(=O)[C@@H](NC(=O)[C@H](C)NC(=O)[C@H](Cc1c[nH]c2ccccc12)NC(=O)[C@H](Cc1cnc[nH]1)NC(C)=O)C(C)C [2-{2-[2-[2-Acetylamino-3-(3H-imidazol-4-yl)-propionylamino]-3-(1H-indol-3-yl)-propionylamino]-propionylamino}-N-{[2-(3H-imidazol-4-yl)-1-(1-propyl-butylcarbamoyl)-ethylcarbamoyl]-methyl}-3-methyl-butyramide] (Ac-HWAVGH-X7) | 
10 | CCC[C@H](CC(C)C)NC(=O)[C@H](Cc1cnc[nH]1)NC(=O)CNC(=O)[C@@H](NC(=O)[C@H](C)NC(=O)[C@H](Cc1c[nH]c2ccccc12)NC(=O)[C@H](Cc1cnc[nH]1)NC(C)=O)C(C)C [2-{2-[2-[2-Acetylamino-3-(3H-imidazol-4-yl)-propionylamino]-3-(1H-indol-3-yl)-propionylamino]-propionylamino}-N-{[2-(3H-imidazol-4-yl)-1-(3-methyl-1-propyl-butylcarbamoyl)-ethylcarbamoyl]-methyl}-3-methyl-butyramide] (Ac-HWAVGH-X6) | 
35 | CCC[C@@H](CC(C)C)NC(=O)[C@H](Cc1cnc[nH]1)NC(=O)CNC(=O)[C@@H](NC(=O)[C@H](C)NC(=O)[C@H](Cc1c[nH]c2ccccc12)NC(=O)[C@H](Cc1cnc[nH]1)NC(C)=O)C(C)C [2-{2-[2-[2-Acetylamino-3-(3H-imidazol-4-yl)-propionylamino]-3-(1H-indol-3-yl)-propionylamino]-propionylamino}-N-{[2-(3H-imidazol-4-yl)-1-(3-methyl-1-propyl-butylcarbamoyl)-ethylcarbamoyl]-methyl}-3-methyl-butyramide] (Ac-HWAVGH-X9) | 

— BindingDB's records for doi:10.1021/jm00111a027 (Merck Sharp & Dohme Research Laboratories, 1991)
